Test results: ChEMBL document CHEMBL3627671, “Novel derivatives of nitro-substituted salicylic acids: Synthesis, antimicrobial activity and cytotoxicity” (Bioorg Med Chem, 2015)

How the values were obtained:
Type in all cases: functional
[1] = system: Trichophyton mentagrophytes; assay: Antifungal activity against Trichophyton mentagrophytes 445 after 24 hrs by microdilution broth method; details: Trichophyton mentagrophytes, 445, 24 h
Lichtheimia corymbifera [2] = assay: Antifungal activity against Absidia corymbifera 272 after 24 hrs by microdilution broth method; details: Lichtheimia corymbifera, 272, 24 h
Summary of the method: (§1)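 CLSI M27-A3 broth microdilution in RPMI 1640 with glutamine, buffered to pH 7.0 with MOPS; DMSO diluent. Yeast inoculum 5 × 10^3 ± 0.2 CFU/mL. Moulds grown on Sabouraud agar 3–10 days before spore harvest, final inoculum 0.5-5 × 10^4 CFU/mL, checked in a Bürker chamber. Incubated dark, humid, 35 °C, read at 24 and 48 h visually and at 540 nm. MIC taken as ≥80% (yeasts) or ≥50% (filamentous) growth reduction versus control.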

Mycobacterium kansasii [3] = assay: Antimycobacterial activity against Mycobacterium kansasii 6509/96 after 7 days; details: 6509/96, 168 h
Summary of the method: (§2)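 Šula's semisynthetic medium micromethod at 37 °C, read after 7, 14 and 21 days. The 1.0 McFarland suspension was diluted 10^-4. MIC determined. 6509/96 is a clinical isolate.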

Trichosporon asahii [4] = assay: Antifungal activity against Trichosporon asahii 1188 after 48 hrs by microdilution broth method; details: Trichosporon asahii, 1188, 48 h; summary of the method: as §1
Klebsiella pneumoniae [5] = assay: Antibacterial activity against ESBL-positive Klebsiella pneumoniae J 14368/08 after 48 hrs by microdilution broth method; details: J 14368/08, 48 h
Summary of the method: (§3)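 Mueller-Hinton broth microdilution (modified M07-A07), pH 7.4 (±0.2). Compounds dissolved in DMSO, tested at final 500 to 0.49 µmol/L. Inoculum in sterile water matched to 0.5 McFarland. Incubated in the dark, humid atmosphere, 35 °C, read at 24 and 48 h visually and at 540 nm. MIC taken as ≥95% growth reduction (IC95) versus control.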

Mycobacterium kansasii [6] = assay: Antimycobacterial activity against Mycobacterium kansasii 6509/96 after 14 days; details: 6509/96, 336 h; summary of the method: as §2
Mycobacterium kansasii [7] = assay: Antimycobacterial activity against Mycobacterium kansasii 235/80 after 21 days; details: 235/80, 504 h; summary of the method: as §2
[8] = system: Mycobacterium tuberculosis; assay: Antimycobacterial activity against Mycobacterium tuberculosis H37Rv 331/88 after 21 days; details: H37Rv 331/88, 504 h
Lichtheimia corymbifera [9] = assay: Antifungal activity against Absidia corymbifera 272 after 48 hrs by microdilution broth method; details: Lichtheimia corymbifera, 272, 48 h; summary of the method: as §1
Staphylococcus aureus [10] = assay: Antibacterial activity against methicillin-resistant Staphylococcus aureus H 5996/08 after 48 hrs by microdilution broth method; details: H 5996/08, 48 h
[11] = system: Staphylococcus epidermidis; assay: Antibacterial activity against Staphylococcus epidermidis H 6966/08 after 24 hrs by microdilution broth method; details: H 6966/08, 24 h; summary of the method: as §3
Staphylococcus aureus [12] = assay: Antibacterial activity against Staphylococcus aureus CCM 4516/08 after 48 hrs by microdilution broth method; details: CCM 4516/08, 48 h
Pseudomonas aeruginosa [13] = assay: Antibacterial activity against Pseudomonas aeruginosa CCM 1961 after 24 hrs by microdilution broth method; details: CCM 1961, 24 h; summary of the method: as §3
Mycobacterium kansasii [14] = assay: Antimycobacterial activity against Mycobacterium kansasii 235/80 after 14 days; details: 235/80, 336 h; summary of the method: as §2
Trichosporon asahii [15] = assay: Antifungal activity against Trichosporon asahii 1188 after 24 hrs by microdilution broth method; details: Trichosporon asahii, 1188, 24 h; summary of the method: as §1
Aspergillus fumigatus [16] = assay: Antifungal activity against Aspergillus fumigatus 231 after 24 hrs by microdilution broth method; details: Aspergillus fumigatus, 231, 24 h; summary of the method: as §1
Candida tropicalis [17] = assay: Antifungal activity against Candida tropicalis 156 after 24 hrs by microdilution broth method; details: Candida tropicalis, 156, 24 h; summary of the method: as §1
Staphylococcus aureus [18] = assay: Antibacterial activity against Staphylococcus aureus CCM 4516/08 after 24 hrs by microdilution broth method; details: CCM 4516/08, 24 h
Candida tropicalis [19] = assay: Antifungal activity against Candida tropicalis 156 after 48 hrs by microdilution broth method; details: Candida tropicalis, 156, 48 h; summary of the method: as §1
Nakaseomyces glabratus [20] = assay: Antifungal activity against Candida glabrata 20/I after 24 hrs by microdilution broth method; summary of the method: as §1
Klebsiella pneumoniae [21] = assay: Antibacterial activity against ESBL-positive Klebsiella pneumoniae J 14368/08 after 24 hrs by microdilution broth method; details: J 14368/08, 24 h; summary of the method: as §3
Pichia kudriavzevii [22] = assay: Antifungal activity against Candida krusei E28 after 24 hrs by microdilution broth method; details: E28, 24 h; summary of the method: as §1
[23] = system: Staphylococcus epidermidis; assay: Antibacterial activity against Staphylococcus epidermidis H 6966/08 after 48 hrs by microdilution broth method; details: H 6966/08, 48 h; summary of the method: as §3
Enterococcus sp. [24] = assay: Antibacterial activity against Enterococcus sp. J 14365/08 after 24 hrs by microdilution broth method; details: J 14365/08, 24 h; summary of the method: as §3
Escherichia coli [25] = assay: Antibacterial activity against Escherichia coli CCM4517 after 48 hrs by microdilution broth method; details: CCM4517, 48 h; summary of the method: as §3
Enterococcus sp. [26] = assay: Antibacterial activity against Enterococcus sp. J 14365/08 after 48 hrs by microdilution broth method; details: J 14365/08, 48 h; summary of the method: as §3
Mycobacterium avium [27] = assay: Antimycobacterial activity against Mycobacterium avium 330/80 after 21 days; details: 330/80, 504 h
Pichia kudriavzevii [28] = assay: Antifungal activity against Candida krusei E28 after 48 hrs by microdilution broth method; details: E28, 48 h; summary of the method: as §1
[29] = system: Trichophyton mentagrophytes; assay: Antifungal activity against Trichophyton mentagrophytes 445 after 48 hrs by microdilution broth method; details: Trichophyton mentagrophytes, 445, 48 h
Nakaseomyces glabratus [30] = assay: Antifungal activity against Candida glabrata 20/I after 48 hrs by microdilution broth method; summary of the method: as §1
Candida albicans [31] = assay: Antifungal activity against Candida albicans ATCC 44859 after 48 hrs by microdilution broth method; details: ATCC 44859, 48 h; summary of the method: as §1
Klebsiella pneumoniae [32] = assay: Antibacterial activity against Klebsiella pneumoniae D 11750/08 after 24 hrs by microdilution broth method; details: D 11750/08, 24 h; summary of the method: as §3
Escherichia coli [33] = assay: Antibacterial activity against Escherichia coli CCM4517 after 24 hrs by microdilution broth method; details: CCM4517, 24 h; summary of the method: as §3
Klebsiella pneumoniae [34] = assay: Antibacterial activity against Klebsiella pneumoniae D 11750/08 after 48 hrs by microdilution broth method; details: D 11750/08, 48 h; summary of the method: as §3
Pseudomonas aeruginosa [35] = assay: Antibacterial activity against Pseudomonas aeruginosa CCM 1961 after 48 hrs by microdilution broth method; details: CCM 1961, 48 h; summary of the method: as §3
Aspergillus fumigatus [36] = assay: Antifungal activity against Aspergillus fumigatus 231 after 48 hrs by microdilution broth method; details: Aspergillus fumigatus, 231, 48 h; summary of the method: as §1
Mycobacterium avium [37] = assay: Antimycobacterial activity against Mycobacterium avium 330/80 after 14 days; details: 330/80, 336 h
[38] = system: Mycobacterium tuberculosis; assay: Antimycobacterial activity against Mycobacterium tuberculosis H37Rv 331/88 after 14 days; details: H37Rv 331/88, 336 h
Candida albicans [39] = assay: Antifungal activity against Candida albicans ATCC 44859 after 24 hrs by microdilution broth method; details: ATCC 44859, 24 h; summary of the method: as §1
Staphylococcus aureus [40] = assay: Antibacterial activity against methicillin-resistant Staphylococcus aureus H 5996/08 after 24 hrs by microdilution broth method; details: H 5996/08, 24 h
Mycobacterium kansasii [41] = assay: Antimycobacterial activity against Mycobacterium kansasii 235/80 after 7 days; details: 235/80, 168 h; summary of the method: as §2
Mycobacterium kansasii [42] = assay: Antimycobacterial activity against Mycobacterium kansasii 6509/96 after 21 days; details: 6509/96, 504 h; summary of the method: as §2

Measured: MIC

O=C(Nc1cccc(F)c1)c1ccc([N+](=O)[O-])cc1O
31.2 µM: Staphylococcus aureus [10] | Staphylococcus aureus [12] | [23]
15.6 µM: [11] | Staphylococcus aureus [18] | Staphylococcus aureus [40]
32 µM: Mycobacterium kansasii [6] | Mycobacterium kansasii [7] | Mycobacterium kansasii [42]
16 µM: Mycobacterium kansasii [3] | [8] | Mycobacterium kansasii [14] | [38] | Mycobacterium kansasii [41]
> 500 µM: Pseudomonas aeruginosa [13] | Nakaseomyces glabratus [20] | Enterococcus sp. [26] | Nakaseomyces glabratus [30] | Klebsiella pneumoniae [34] | Pseudomonas aeruginosa [35]
125 µM: Mycobacterium avium [27]
62.5 µM: Pichia kudriavzevii [22] | Pichia kudriavzevii [28] | Mycobacterium avium [37]
500 µM: [1] | Klebsiella pneumoniae [5] | Candida tropicalis [19] | Klebsiella pneumoniae [21] | Enterococcus sp. [24] | [29] | Candida albicans [31] | Klebsiella pneumoniae [32]
250 µM: all other assays above
